Screening results as filed in PubChem.
ROMK mod: modulates human ROMK potassium channel activity. P48048. Tet-inducible ROMK, thallium flux fluorescence; actives lie on both sides. B-score at 10 µM. 130,000 tested, 2% active. AID 1918;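 active means signal ratio slope over the read window, or its plate-corrected B-score, at least 3 SD from the plate mean, either direction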;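 further: B-score of the F/F0 ratio slope over 7 to 12 s after thallium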
Target sequence (P48048 whole entry, looked up): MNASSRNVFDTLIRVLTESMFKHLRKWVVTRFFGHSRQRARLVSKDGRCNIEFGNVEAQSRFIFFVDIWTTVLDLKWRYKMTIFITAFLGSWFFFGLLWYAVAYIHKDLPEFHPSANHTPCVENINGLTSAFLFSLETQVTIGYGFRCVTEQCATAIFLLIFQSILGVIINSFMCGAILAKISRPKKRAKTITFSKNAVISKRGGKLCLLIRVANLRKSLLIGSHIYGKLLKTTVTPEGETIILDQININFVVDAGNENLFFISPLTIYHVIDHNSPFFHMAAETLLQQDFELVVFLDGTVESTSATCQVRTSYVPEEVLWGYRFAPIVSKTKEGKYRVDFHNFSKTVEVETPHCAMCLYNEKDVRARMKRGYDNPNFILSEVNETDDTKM
RBBP9 inh: human RBBP9 hydrolase inhibition. inhibition, % at 7.94 µM. recombinant RBBP9, FP-Rh probe fluorescence polarization. 220,000 tested, 0.2% active;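 active means inhibition above the campaign mean of all tested compounds plus 3 SD, cut at about 14% in these data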;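 further: plate controls were DMSO wells with RBBP9 for no effect and wells lacking RBBP9 protein for full effect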
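Material: RBBP9 protein. Amount: RBBP9 at 2.5 µM in dispensed solution, before mixing. Schedule: 30 min then 45 min, 25 °C. Medium: Tris buffer pH 8.0, NaCl, Pluronic. Measured by: fluorescence polarization. Measure: percent inhibition from mP, scaled between DMSO and no-protein wells. Replication: one well per compound.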
14-3-3 Bad inh: disrupts binding of bovine 14-3-3 zeta to phospho-Bad peptide. inhibition, % at 21.7 µM. P63103. TR-FRET 14-3-3zeta/Dy647-pBad peptide displacement, 1 h. 220,000 tested, 0.71% active. AID 781;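 active means inhibition above about 70%, limit read from the data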;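 further: 0% = full 14-3-3 plus peptide FRET controls and 100% = background without 14-3-3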
Target sequence (P63103 whole entry, looked up): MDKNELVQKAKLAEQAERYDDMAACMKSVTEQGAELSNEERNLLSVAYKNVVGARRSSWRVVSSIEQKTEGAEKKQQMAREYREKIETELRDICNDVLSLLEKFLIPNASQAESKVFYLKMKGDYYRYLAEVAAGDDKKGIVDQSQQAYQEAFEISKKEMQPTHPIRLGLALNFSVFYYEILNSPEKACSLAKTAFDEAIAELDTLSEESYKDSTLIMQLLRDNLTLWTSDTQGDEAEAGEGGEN
WT yeast gro inh: growth inhibition of WT yeast, mitochondrial fusion screen; mitochondrial fusion phenotypic screen, WT strain; inhibition, % at 10 µM; 190,000 tested, 2.1% active; in the data active means inhibition above about 58%; tested in S. cerevisiae
NCF1 inh: blocks human p47phox regulatory protein of NADPH oxidases | p47phox/p22phox peptide binding, fluorescence polarization, 2 h | AID 1274 | 220,000 tested, 0.53% active | inhibition, % at 24.7 µM | P14598;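 active means inhibition above about 30%, limit read from the data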;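 further: 0% = p47phox with labelled peptide and 100% = labelled peptide alone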
KCC2 mod: modulators of human KCC2 chloride dependent transport | Q9H2X9 | KCC2 cells, thallium flux FluoZin-2 fluorescence | B-score of Tl+ flux slope (higher = more flux/activation; lower = inhibition) at 10 µM | 190,000 tested, 2.2% active;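 active means thallium flux slope and its plate-corrected score both differing from the plate sample mean at a set confidence after two filtering rounds, in either direction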;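 further: slope of fluorescence scaled to starting intensity during 10 to 20 s after thallium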
The depositor's hits bear a star; . = not tested or not shown; [ ] = remark or other dose. A selection: hits, their analogues and other compounds. The true share with any hit is near 5.8%.

SMILES	ROMK mod	RBBP9 inh	14-3-3 Bad inh	WT yeast gro inh	NCF1 inh	KCC2 mod
COc1ccc(C(=O)/C=C/C(=O)N(CC(=O)NC2CCCCC2)Cc2cccs2)c(O)c1	-0.143	-7.9	2.3	64.9*	8.3	0.157
COc1ccc(CN2CC(=O)N(c3ccc(C)c(C)c3)C2=S)cc1OC	0.915	-9.7	-8.3	10.1	-18.3	0.548
COc1ccc(S(=O)(=O)n2nc(OC(C)=O)cc2N(C(C)=O)C(C)=O)cc1	.	-11.0	38.3	-13.2	-17.0	-1.21
Cc1nc(S/C(=C/c2ccc(-c3cccc(Cl)c3)o2)C(=O)O)n[nH]1	.	-5.6	2.8	70.6*	-41.3	.
c1ccc(CSc2nc3ccccc3[nH]2)cc1	0.5	-7.7	-2.0	.	-3.4	-0.194
Cc1ccc(-c2nnc(N(C)C(=O)C3CCCO3)s2)cn1 (centres undefined)	1.08	-2.7	75.1*	-3.6	1.9	.
O=C(O)C1CC=CCC1C(=O)NCc1cn2ccccc2n1 (centres undefined)	.	-5.4	10.6	9.0	-4.2	0.692
Cc1onc(-c2ccccc2)c1C(=O)Nc1ccc(S(=O)(=O)NC(C)(C)C)cc1	0.0697	4.8	-10.5	-22.8	-4.6	0.656
C(=N\Nc1nc(Nc2ccccc2)nc(Nc2ccccc2)n1)/c1cccnc1	0.829	-21.5	-12.2	82.8*	-39.5	-1.06
CCN(C(=O)COC(=O)c1cccc(-n2cnnn2)c1)C1CCCCC1	1.2	0.8	-8.5	-9.8	4.3	0.672
Cn1cnc([N+](=O)[O-])c1N=C(N)N	.	-4.6	-4.7	.	2.5	0.457
CCC(C)n1c(=S)[nH]c2c(sc3ccc([N+](=O)[O-])cc32)c1=O (centres undefined)	5.34*	-24.8	-6.9	68.1*	-2.0	52.6*
COc1ccc(F)cc1C(=O)C1CCCN(C(=O)C2=C(C)OCCO2)C1 (centres undefined)	0.871	0.0	-17.1	6.1	-6.0	0.0304
CN1CCN(c2ccccc2NC(=O)COc2ccccc2)CC1	-0.515	-1.3	1.2	-15.9	-9.6	0.522
Nc1c(C(=O)Nc2nc3ccccc3s2)sc2nc(-c3cccs3)ccc12	.	-1.6	96.1*[fluorescence artefact?]	8.1	-57.9	.
CSc1ncccc1C(=O)OCC(=O)c1cccc(Br)c1	-0.00849	-0.7	-9.5	5.3	-19.2	0.211
CC(C)Cn1c(/C=N/Nc2nc3ccccc3[nH]2)nc2ccccc21	.	6.7	-0.1	59.6*	-32.2	-0.138
COc1ccc(C(=O)c2c(C(F)(F)F)oc3c2C(=O)c2ccccc2C3=O)cc1	.	-11.2	-13.7	92.3*	-7.7	1.05
O=C(CCNC(=O)c1ccccc1Cl)Nc1nnc(C2CC2)s1	1.17	-1.6	-7.4	1.8	-5.6	-0.154
Oc1ccc(Cl)cc1-c1cc(-c2cccc(Br)c2)n[nH]1	0.687	-29.6	-2.8	81.6*	-15.3	0.478
CCC(Sc1nnnn1-c1ccccc1)C(=O)Nc1nc2ccccc2s1 (centres undefined)	.	-11.8	1.0	58.1*	-12.9	-1.42
Cc1c(Br)c([N+](=O)[O-])nn1CCCC(=O)NC(C)c1ccccc1 (centres undefined)	-0.431	-6.0	7.2	2.3	-4.8	-0.271
CC(C)(C)NC(=O)C1Cc2ccccc2CN1 (centres undefined)	1.18	-3.4	0.2	8.5	-3.0	0.69
N=c1c2c(n(Cc3ccc(Br)cc3)c3c1CCC3)CCCC2	-1.27	-4.7	4.4	58.1*	-5.3	-0.37
Nc1nnc(CSCc2cccc(Br)c2)s1	.	2.6	-7.4	-3.2	-5.5	-0.201
SMILES	ROMK mod	RBBP9 inh	14-3-3 Bad inh	WT yeast gro inh	NCF1 inh	KCC2 mod
C=CCS(=O)(=O)N1CCC(CCOc2ccccc2)(C(=O)OCC)CC1	-0.577	-9.9	-6.1	-13.3	2.1	0.0219
Cc1ccc(NC(=S)NNc2ncc(C(F)(F)F)cc2Cl)c(C)c1	-1.38	-1.0	-1.2	4.7	-5.3	4.26*
COc1cccc(C(=O)COC(=O)CCC(=O)NC2CCCCC2)c1	0.298	-6.3	-7.8	-24.6	-1.6	-0.591
CN1CCN(C(=O)c2cnn3c2NC(c2ccccc2)CC3C(F)(F)F)CC1 (centres undefined)	-0.189	-10.5	5.0	5.3	4.7	-1.02
c1ccc2c(c1)sc1nnnn12	.	-8.5	-5.6	66.2*	-5.2	.
Cc1cccc(C2c3[nH]c4ccccc4c3CCN2C(=O)c2noc3c2CCCC3)n1 (centres undefined)	-0.0315	-13.7	-8.9	59.7*	-1.9	0.177
O=C(C1CCCN(Cc2cccs2)C1)N1CCCCCC1 (centres undefined)	.	3.9	18.2	-24.4	1.4	.
O=C(CN1CCCCCC1)Nc1ccc(F)c(F)c1	0.178	7.5	71.6*	-14.5	-17.4	0.507
CCc1ccc(O)c(N=Cc2ccccc2O)c1	.	-7.8	-1.8	-2.5	-50.6	0.0306
CNc1nc(-c2ccc3c(c2)CCN3C(=O)c2ccccc2F)c(C)s1	-0.178	-3.0	-2.8	7.5	-1.7	-0.15
Cc1nc(CNS(=O)(=O)c2ccc3ccccc3c2)cs1	.	-6.0	8.0	2.4	-10.3	-0.0511
COc1ccccc1C(=O)NCc1ccccc1	-0.0676	-5.2	-6.1	-15.2	-14.7	1.28
O=C(CSc1nnc2scc(-c3ccccc3)n12)Nc1ccc2c(c1)OCCO2	.	-6.8	-0.7	73.0*	-11.1	-1.52
Cc1ccc(N=N/C(=C\O)C(=O)c2ccncc2)cc1	0.0381	-5.3	17.9	-1.5	-7.8	.
CCc1ccc(N(C(=O)c2csnn2)C(C(=O)NCc2ccccc2)c2ccco2)cc1 (centres undefined)	.	-9.8	95.1*[fluorescence artefact?]	-10.7	4.6	-0.705
O=c1[nH][nH]c(=S)n1-c1ccccc1C(F)(F)F	-0.401	-5.0	2.5	.	60.5*	-0.313
CC(C)N1CCC(=NNC(=O)c2ccc(Br)o2)CC1	2.73*	-7.1	8.5	-14.9	-1.9	-0.412
Fc1ccc(-c2csc(-c3ccncc3)n2)cc1	0.972	3.2	13.7	20.8	1.6	-1.17
O=C(c1cc(N2C(=O)C3C4CCC(C4)C3C2=O)ccc1Cl)N1CCN(c2ccccc2F)CC1 (centres undefined)	-0.823	-6.5	-12.7	9.0	-10.5	-0.0199
O=c1ccccn1Cc1c(Cl)cccc1Cl	.	-0.2	4.1	72.9*	-8.7	0.0036
COc1ccccc1N1CCN(c2nc(C)nc3c2oc2ccccc23)CC1	.	4.7	35.1	74.6*	-1.0	.
O=C1C2CCCN2C(c2ccco2)N1c1ccc(F)cc1 (centres undefined)	-0.145	-5.5	5.4	-8.9	-9.8	0.876
CC(=O)N1N=C(c2ccc(Br)cc2)CC1c1cn(C)c2ccccc12 (centres undefined)	.	-8.7	-11.8	74.2*	-31.7	0.624
O=C(COC(=O)c1ccccc1C(=O)c1ccc(Cl)c([N+](=O)[O-])c1)NC1CCCCCC1	-1.84	-10.6	-4.9	77.7*	-14.1	1.32
COc1cc(C(=O)N2CCN(c3ccccc3)CC2)c([N+](=O)[O-])cc1OC	0.472	3.3	-18.4	-4.8	2.5	-0.0214
